Cav32 inh – inhibitors of human Cav3.2 T-type calcium channel. O95180. Cav3.2-expressing cells, Fluo-4 calcium fluorescence FDSS; stronger effect = lower value. B-score at 10 µM. hit rate 4% among 100,000;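 active = single-dose well whose peak fluorescence ratio is a statistical outlier from its plate by either plate-standardised score or position-corrected B-score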
HIV Rev-RRE inh – inhibitors of HIV-1 Rev-RRE RNA interaction. hit rate 0.79% among 97,000. inhibition, % at 8 µM. P05866. Rev peptide-RRE RNA binding, FRET;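 active = inhibition above the screen-wide mean plus 3 SD, cut at about 35% in these data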
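Test system: Cy5-tagged RRE RNA duplex with fluorescein-tagged Rev peptide; Probe or stimulus: labelled Rev peptide; Schedule: 5 min preincubation and 15 min binding, 25 °C; Signal: FRET fluorescence readout; Evaluation: % inhibition from 671/540 nm acceptor-to-donor ratio, scaled between controls; Control set: DMSO and neomycin B.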
EphB4 antag – blocks human EphB4 binding to ephrin-B2. hit rate 0.15% among 97,000. inhibition, % at 7 µM. P54760. EphB4 LBD / TNYL-RAW-Alexa532 peptide, fluorescence polarization;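 active = inhibition above the screen-wide mean inhibition plus 3 SD, cut at about 15% in these data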
DAT uptake mod – changed human dopamine transporter uptake under cocaine IC80; B-score at 10 µM; AID 449768; LLC-PK1 hDAT cells, [14C]-dopamine uptake with cocaine IC80; actives deviate in either direction; Q01959; hit rate 1.3% among 110,000;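 active = Z score or B-score, a plate-position-corrected score, falls beyond the plate's 99.7% confidence bounds, in either direction; inactive = both scores lie inside the 99.7% bounds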
Numbers stand for hits; [ ] = another dose, or the depositor's remark. Most compounds without a hit are left out; they make up all but 5.4% or so of the library.

For CCCn1cc(SCC(=O)Nc2ccc3c(c2)OCO3)c2ccccc21 the results were Cav32 inh -4.6, HIV Rev-RRE inh inactive, EphB4 antag inactive and DAT uptake mod inactive.
Screening O=C(/C=C/c1ccccc1)N/C(=C/c1ccccc1)C(=O)N1CCCCC1 returned Cav32 inh -5.6, HIV Rev-RRE inh inactive, EphB4 antag inactive and DAT uptake mod inactive.
`CCCOC(=O)Nc1nnc(CCC)s1` gave Cav32 inh inactive, HIV Rev-RRE inh inactive, EphB4 antag inactive and DAT uptake mod inactive.
`Cc1ccc2nc3sc(C(=O)Nc4ccc(N5CCOCC5)cc4)c(N)c3cc2c1` gave HIV Rev-RRE inh inactive and EphB4 antag inactive.
For CN1CCc2nc(SCC(=O)Nc3ccc(Cl)cc3)c(C#N)cc2C1 the results were Cav32 inh inactive, HIV Rev-RRE inh inactive, EphB4 antag inactive and DAT uptake mod inactive.
Screening Nc1[nH]n2c(=O)c3c(nc2c1N=Nc1ccc(Cl)cc1)CCCC3 returned Cav32 inh -8.68, HIV Rev-RRE inh inactive, EphB4 antag inactive and DAT uptake mod inactive.
`O=C(NC(=S)Nc1ccccc1)c1cc(-c2ccccc2)nc2ccccc12` gave Cav32 inh inactive, HIV Rev-RRE inh inactive, EphB4 antag inactive and DAT uptake mod inactive.
Screening CCc1ccc(N/C(SCc2cccc(F)c2)=C(/C#N)C(=O)NCc2ccco2)cc1 returned Cav32 inh -3.6, HIV Rev-RRE inh inactive, EphB4 antag inactive and DAT uptake mod inactive.
`Cc1nn(-c2cc(N3CCCCCC3)ccc2[N+](=O)[O-])c(=O)c2ccccc12` gave Cav32 inh inactive, HIV Rev-RRE inh inactive, EphB4 antag inactive and DAT uptake mod inactive.
CCN1CC(CCN2CCOCC2)C(c2ccccc2)(c2ccccc2)C1=O (stereo unspecified) was read as Cav32 inh inactive and DAT uptake mod inactive.
For CCOC(=O)c1oc2ccccc2c1CSc1nnnn1-c1ccc(C)cc1 the results were Cav32 inh -3.9, HIV Rev-RRE inh inactive, EphB4 antag inactive and DAT uptake mod inactive.
COc1ccc(S(=O)(=O)N2CCN(c3nc4ccccc4nc3-n3nc(C)cc3C)CC2)cc1 was read as Cav32 inh inactive, HIV Rev-RRE inh inactive, EphB4 antag inactive and DAT uptake mod inactive.
Screening Cc1cc(C)c(C(=O)COC(=O)[C@H](C)Nc2ccc(C(F)(F)F)cc2[N+](=O)[O-])c(C)c1 returned Cav32 inh -4.4, HIV Rev-RRE inh inactive, EphB4 antag inactive and DAT uptake mod inactive.
`O=C1c2cccc3c(N4CCCCC4)ccc(c23)C(=O)N1c1ccc(Cl)cn1` gave HIV Rev-RRE inh 120.9[fluorescence artefact?] and EphB4 antag inactive.
CCCCC(CC)Cn1c2nc3ccccc3nc2c2c(=N)oc(C)nc21 (stereo unspecified) was read as HIV Rev-RRE inh 37 and EphB4 antag inactive.
`CCN1CCN(S(=O)(=O)c2cc(OCC(=O)NC3CCCCC3)c(C)cc2Cl)CC1` gave Cav32 inh inactive, HIV Rev-RRE inh inactive, EphB4 antag inactive and DAT uptake mod inactive.
`O=S(=O)(Nc1ccc2c(c1)OCCO2)c1ccc2oc3ccccc3c2c1` gave Cav32 inh -5.9, HIV Rev-RRE inh inactive, EphB4 antag inactive and DAT uptake mod inactive.
Screening CCC(C)NC(=O)C1CCN(S(=O)(=O)c2ccc(OC)cc2)CC1 (stereo unspecified) returned Cav32 inh inactive, HIV Rev-RRE inh inactive, EphB4 antag inactive and DAT uptake mod inactive.
For CS(=O)(=O)N1CCN(c2ccccc2NC(=O)CSc2ccc(Cl)cc2)CC1 the results were Cav32 inh -4.04, HIV Rev-RRE inh inactive, EphB4 antag inactive and DAT uptake mod inactive.
COc1cc(C2C(C#N)=C(N)OC3=C2C(=O)CC(C)(C)C3)c([N+](=O)[O-])cc1OC (stereo unspecified) was read as HIV Rev-RRE inh 48.9 and EphB4 antag inactive.
`O=C1c2ccccc2C(Nc2cccc(C(F)(F)F)c2)N1Cc1ccco1` (stereo unspecified) gave Cav32 inh -5.2, HIV Rev-RRE inh inactive, EphB4 antag inactive and DAT uptake mod inactive.
O=C(CSc1nnc(NCc2ccccc2)s1)c1ccco1 was read as HIV Rev-RRE inh inactive, EphB4 antag inactive and DAT uptake mod inactive.
For COc1ccc(NC(C)C(=O)Nc2ccc(C(C)(C)C)cc2)cc1Cl (stereo unspecified) the results were Cav32 inh -6, HIV Rev-RRE inh inactive, EphB4 antag inactive and DAT uptake mod inactive.
For Cc1cc(C(=O)CSc2nnc(-c3cccs3)o2)c(C)n1-c1ccccc1 the results were Cav32 inh -5.1 and DAT uptake mod inactive.

High-throughput results: PubChem, several laboratories
